Measured values published in ChEMBL document CHEMBL4513216, “Probing the Open Global Health Chemical Diversity Library for Multistage-Active Starting Points for Next-Generation Antimalarials” (ACS Infect Dis, 2020).

Assay: Toxicity liver stage against HepG2, at 10uM
Format: cell-based
Parameters: test concentration 10 uM, cell line HepG2-A16-CD81EGFP
Conditions: human, HepG2-A16-CD81EGFP cells; read-out: INHIBITION
Outline: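 Uninfected HepG2-A16-CD81EGFP cells, 3 × 10^3 per well, 1536-well, plated on prespotted compound at 10 μM final, parasite-free screening media added to match infected plates; puromycin 10 μM positive, DMSO 0.5% negative; run in parallel with 48 h PbLuc assay at 37 °C, 5% CO2; viability by CellTiter-Glo luminescence, normalized to controls.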

| Compound | cytotoxicity at 10 µM [%] |
| --- | --- |
| Cc1cc(C)nc(N2CCCC2c2cccnc2)n1 (stereo not given) | 0.997 |
| CCCc1nc2c(c(C)c(C)n2CCN(C)C)c(N)c1CC | 12.9 |
| O=C(Nc1ccc2c(c1)OCO2)c1ccc(N2CCCC2)nn1 | 54.7 |
| CS(=O)(=O)N1CCC(CNC(=O)C2CCC2)CC1 | -2.99 |
| CCCS(=O)(=O)N1CCc2nc(N3CCOCC3)nc(N(C)C)c2C1 | 15.5 |
| O=C(COC1CCCC1)N1CC[C@H]2OCC[C@@]2(COCC2CC2)C1 | 1.52 |
| COc1cc(C2SCC(=O)Nc3ccsc32)cc(OC)c1O (stereo not given) | 54.7 |
| CCCc1nc(NCCc2ccccc2)c2c(n1)c(C)nn2CC | 20 |
| CCOc1ccc(CN2CCC(c3ccn[nH]3)C2)cc1CO (stereo not given) | 0.845 |
| CCN(Cc1ccncc1)CC1(O)CCN(C(=O)c2cccc(C)n2)C1 (stereo not given) | -4.08 |
| Cc1ccccc1CN1CCC(c2nn(CCN)c3nccnc23)C1 (stereo not given) | -24.3 |
| CN1CCCC(Cc2cncc(C(=O)N3CCOCC3)c2)C1 (stereo not given) | 6.32 |
| Cc1nc(C2CCCN2C(=O)CCc2ccc(F)cc2)ncc1C(N)=O (stereo not given) | -15.7 |
| CN(Cc1ccc(F)cc1)CC1(O)CCN(C(=O)c2ccsc2)C1 (stereo not given) | -28.2 |
| Cc1noc(C)c1-c1cncc(C2CCCN2Cc2ccncc2)n1 (stereo not given) | -7.98 |
| Cc1noc(C)c1-c1cnc(CC2CCN(C(=O)c3cc[nH]n3)C2)cn1 (stereo not given) | 3.6 |
| CC(C)C(C)NC(=O)Nc1cccn(C)c1=O (stereo not given) | -7.48 |
| Cc1nccn1-c1ccc(CNS(=O)(=O)N2CCCCC2C)cn1 (stereo not given) | -11 |
| O=C(NCC(O)c1ccc(Cl)s1)c1ccoc1 (stereo not given) | -3.36 |
| Cc1cc(CNc2cc(-c3ccoc3C)nn2CCO)c(C)o1 | -0.598 |
| CN(C)CCn1ccc(NC(=O)NC(C)(C)c2nccs2)n1 | 3.92 |
| CC(C)(C)CN(CCO)C(=O)Nc1cccc(N2CCNC2=O)c1 | -17.2 |
| COC(=O)CN(C(=O)c1ccoc1)c1cccc(F)c1 | 5.42 |
| Cc1cc(C(=O)NC2CCCOc3cc(Cl)ccc32)n(C)n1 (stereo not given) | 1.97 |
| CS(=O)(=O)NC(=O)c1cnc2c(cnn2C2CCCC2)c1 | 8.18 |
| O=C(CN1CCN(c2ccccc2F)CC1)Nc1ccc(Cl)cn1 | 4.04 |
| Cn1ccnc1COc1ccc(NC(=O)CCC2CCCO2)cc1 (stereo not given) | 4.34 |

| Compound | cytotoxicity at 10 µM [%] |
| --- | --- |
| O=C(NCc1cccnc1-n1cncn1)c1cncc(Br)c1 | 10 |
| CCN(CC)C(=O)CNC(=O)N1CCC(c2ccccc2)C1 (stereo not given) | 2.03 |
| CCc1cc(CNCc2ccccc2N(C)C2CCN(C)CC2)on1 | -11.7 |
| CCN(CCNCc1ccc(C#N)cc1)C1CC1 | -6.54 |
| CN(C)S(=O)(=O)NCC(O)c1cc2ccccc2s1 (stereo not given) | -13.2 |
| CCC1CN(C(=O)c2cnc(-c3cnn(C)c3)s2)CCO1 (stereo not given) | 8.79 |
| O=C(Cc1ccc(S(=O)(=O)C(F)F)cc1)N1CCC1 | -17 |
| CC(C)(C)C(CCO)NC(=O)Nc1ccccc1 (stereo not given) | -3.3 |
| CS(=O)(=O)N1CCO[C@@H]2CN(C(=O)C3CCOC3)CC[C@@H]2C1 (stereo not given in full) | -108 |
| O=C1NCCO[C@H]2CN(C(=O)c3cccs3)CC[C@@H]12 | -107 |
| N#Cc1ccc(C(=O)N2CC[C@H]3[C@@H]2CCC(=O)N3c2ccccc2)cc1 | 3.99 |
| CC[C@H](C)Nc1nccc(-c2cnc3sc(C)c(C)n3c2=O)n1 | 11.1 |
| CCN(C)C[C@@H]1CN(C(=O)c2cc(-c3ccc(F)cc3)n[nH]2)C[C@@H]1CO | -26.4 |
| Cc1ccccc1CN1CCC(CNc2ncnc3c2CCNCC3)C1 (stereo not given) | -7.13 |
| CNC(=O)[C@@H]1C[C@@H](n2cc(-c3ccc(Cl)cc3)nn2)CN1 | -3.95 |
| COc1ccc(F)cc1CN1CCCn2nc(CNS(C)(=O)=O)cc2C1 | 2.23 |
| CCCc1cc(=O)[nH]c(-c2cccc(CN3CCCCCC3)c2)n1 | -4.09 |
| COc1cccc(OCC2CCCN(C(=O)c3cnn(C)c3)C2)c1 (stereo not given) | -21.4 |
| CCn1c(C2CCCN(C(=O)C(C)(C)OC)C2)nn(CCN(C)C)c1=O (stereo not given) | -1.94 |
| O=S1(=O)C[C@@H]2[C@H](C1)N(Cc1ccoc1)CCN2Cc1ccncc1 | -0.452 |
| Cc1nc(N)ncc1C(=O)N1CCCC(CCc2ccccc2F)C1 (stereo not given) | -4.96 |
| COc1cccc(-c2noc(-c3ccc(NCCCO)nc3)n2)c1OC | -1.5 |
| O=C(c1ccc(S(=O)(=O)NCC(F)F)cc1)N1CC[C@H]2CNC[C@H]21 | -14 |
| CCCc1cc(CNC(=O)Cc2cc(C)no2)on1 | -1.04 |
| COc1c(C)cnc(CN(C)C2CCOC3(CCOCC3)C2)c1C (stereo not given) | -0.971 |
| CN(C)c1ccc(CC(=O)N2C[C@H](C3CC3)[C@@H](N)C2)cc1 | -3.97 |
| Nc1cc(C(=O)NCC2CCN(Cc3cccc(O)c3)C2)ccn1 (stereo not given) | -8.69 |

| Compound | cytotoxicity at 10 µM [%] |
| --- | --- |
| COCCN(CC1CCCN(C2Cc3ccccc3C2)C1)C(=O)CO (stereo not given) | -6.93 |
| O=C(NCCc1cnccn1)C1(N2CCCCC2)Cc2ccccc2C1 | -7.82 |
| Cc1cc(C)c2c(N3CCN(C(=O)N(C)C)CC3)ncnc2n1 | -1.18 |
| O=C(c1cnc(Cc2c(Cl)cccc2Cl)nc1O)N1CCNCC1 | -3.01 |
| Cc1ccnc(N2CCN(Cc3ccccc3)CC(O)C2)c1 (stereo not given) | -1.88 |
| COCC(=O)N1CCC(C(=O)N(C)C(C)c2ccon2)CC1 (stereo not given) | 1.28 |
| CC(C)NC(=O)c1nc(Cn2c(C(F)(F)F)nc3ccccc32)no1 | 20.7 |
| CCN(CCO)C(=O)C1CCC(=O)N(CCc2cccc(F)c2)C1 (stereo not given) | -4.15 |
| CCc1ncc(C(=O)N2CCCN(C3CCCC3)CC2)cn1 | -7.38 |
| Cc1cc2c(=O)n3c(nc2s1)CCN(Cc1cnc(C(C)C)nc1)CC3 | 10.5 |
| COc1ccc(CC(=O)N2CCCC2Cn2cccn2)cc1F (stereo not given) | -0.587 |
| CC(C)NC(=O)Nc1ccc(CNCc2cccc(C#N)c2)cc1 | -7.15 |
| CCc1nnsc1C(=O)N1CCCN(Cc2nccn2C)CC1 | -4.26 |
| CCC(CN1CCCC1)n1cncc1-c1cnn(-c2ccc(F)cc2)c1 (stereo not given) | 5.29 |
| CN1C(=O)C2(CCN(C(=O)c3ccccc3)CC2)c2cccc(F)c21 | 4.74 |
| CCn1ncc2c1C(COC)N(C(=O)c1ccsc1)CC2 (stereo not given) | -101 |
| Cn1nc(C2CCCN(Cc3ccc(F)cc3)C2)c2nccnc21 (stereo not given) | -24.8 |
| COc1ccc(CN2CCC3(CC2)CCN(c2cnn(C)c2)C3=O)cc1 | -85.6 |
| CCn1nnc2c1C(COCCN(C)C)CN(S(C)(=O)=O)C2 (stereo not given) | -2.69 |
| c1cc(COC[C@]23COC[C@H]2CN(Cc2ccncc2)C3)ccn1 | -63.5 |
| O=S(=O)(C1CC1)N1C[C@H]2CCC[C@@]2(COCc2ccccn2)C1 | 10.6 |
| O=C(Cc1cccs1)N1C[C@@H]2COC[C@]2(COCc2cccnc2)C1 | -2.8 |
| O=C(c1ccc(F)cc1)N1C[C@@H]2CCN(c3cccnc3)C[C@@H]2C1 | -78.4 |
| Fc1ccc(CN2C[C@@H](OCc3ccccn3)[C@H]3COC[C@H]32)cc1 | -98.9 |
| O=C(CC1CCCC1)N1CC[C@H]2[C@H]1CCN2c1nncs1 | -3.43 |
| Cc1c(-c2cccs2)nn2c(=O)c3c([nH]c12)CN(C(=O)C1CC1)C3 | -4.02 |
